Laboratory results: ChEMBL document CHEMBL1649165, “Activity profile in vitro of micafungin against Spanish clinical isolates of common and emerging species of yeasts and molds” (2009)
Converted amounts (≈) assume the structure as drawn.

Assays:
Type in all cases: functional
Fusarium equiseti = experiment: Antimicrobial activity against Fusarium equiseti by broth microdilution method
In short: (§1)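 Clinical mould isolates, tested by broth microdilution using the AFST-EUCAST reference method for filamentous fungi. For echinocandins, the endpoint was the minimum effective concentration: the lowest drug concentration giving aberrant hyphal growth, read with an inverted microscope.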

[1] = tested on: Meyerozyma guilliermondii; experiment: Antimicrobial activity against Candida guilliermondii by broth microdilution method
In short: (§2)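 Clinical isolates from human patients, tested by broth microdilution using the AFST-EUCAST reference procedure for fermentative yeasts. The MIC was read per that reference method.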

Aureobasidium pullulans = experiment: Antimicrobial activity against Aureobasidium pullulans by broth microdilution method
Rhizopus arrhizus = experiment: Antimicrobial activity against Rhizopus oryzae by broth microdilution method
In short: (§3)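 Filamentous fungus clinical isolates tested by the AFST-EUCAST reference broth microdilution method for moulds. For echinocandins, the endpoint was the minimum effective concentration: the lowest drug concentration giving aberrant hyphal growth, read with an inverted microscope.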

Candida orthopsilosis = experiment: Antimicrobial activity against Candida orthopsilosis by broth microdilution method; conditions: Lodderomyces orthopsilosis; in short: as §2
Aspergillus ustus = experiment: Antimicrobial activity against Aspergillus ustus by broth microdilution method; in short: as §1
[2] = tested on: Cladophialophora bantiana; experiment: Antimicrobial activity against Cladophialophora bantiana by broth microdilution method; in short: as §1
Ustilago = experiment: Antimicrobial activity against Ustilago spp by broth microdilution method
Exophiala dermatitidis = experiment: Antimicrobial activity against Exophiala dermatitidis by broth microdilution method
Neurospora sitophila = experiment: Antimicrobial activity against Chrysonilia sitophila by broth microdilution method; in short: as §1
Aspergillus nidulans = experiment: Antimicrobial activity against Aspergillus nidulans by broth microdilution method; in short: as §1
Beauveria bassiana = experiment: Antimicrobial activity against Beauveria bassiana by broth microdilution method; in short: as §1
Debaryomyces hansenii = experiment: Antimicrobial activity against Candida famata by broth microdilution method; in short: as §2
Cladosporium = experiment: Antimicrobial activity against Cladosporium spp. by broth microdilution method; in short: as §1
Aspergillus versicolor = experiment: Antimicrobial activity against Aspergillus versicolor by broth microdilution method; in short: as §1
Rhodotorula glutinis = experiment: Antimicrobial activity against Rhodotorula glutinis by broth microdilution method
In short: (§4)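 Nonfermentative yeast clinical isolates (Rhodotorula, Trichosporon) tested by broth microdilution. The EUCAST yeast recommendations were followed strictly, with one minor modification to improve growth. MIC was read as the endpoint.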

Hortaea werneckii = experiment: Antimicrobial activity against Hortaea werneckii by broth microdilution method
Aspergillus glaucus = experiment: Antimicrobial activity against Aspergillus glaucus by broth microdilution method; in short: as §1
Exophiala jeanselmei = experiment: Antimicrobial activity against Exophiala jeanselmei by broth microdilution method
Candida metapsilosis = experiment: Antimicrobial activity against Candida metapsilosis by broth microdilution method; conditions: Lodderomyces metapsilosis; in short: as §2
[3] = tested on: Scopulariopsis brevicaulis; experiment: Antimicrobial activity against Scopulariopsis brevicaulis by broth microdilution method; in short: as §3
[4] = Antimicrobial activity against Hormographiella aspergillata by broth microdilution method; conditions: Coprinopsis cinerea; in short: as §3
Trichosporon ovoides = experiment: Antimicrobial activity against Trichosporon ovoides by broth microdilution method; in short: as §4
Pichia kudriavzevii = experiment: Antimicrobial activity against Candida krusei by broth microdilution method; in short: as §2
[5] = Antimicrobial activity against Rhizopus microsporus by broth microdilution method; in short: as §3
Lomentospora prolificans = experiment: Antimicrobial activity against Scedosporium prolificans by broth microdilution method; in short: as §3
[6] = tested on: Cunninghamella bertholletiae; experiment: Antimicrobial activity against Cunninghamella bertholletiae by broth microdilution method; in short: as §1
Lichtheimia corymbifera = experiment: Antimicrobial activity against Mycocladus corymbiferus by broth microdilution method; in short: as §3
Trichosporon inkin = experiment: Antimicrobial activity against Trichosporon inkin by broth microdilution method; in short: as §4
Candida parapsilosis = experiment: Antimicrobial activity against Candida parapsilosis by broth microdilution method; conditions: Lodderomyces parapsilosis; in short: as §2
Fusarium solani = experiment: Antimicrobial activity against Fusarium solani by broth microdilution method; in short: as §3
Phialemonium curvatum = experiment: Antimicrobial activity against Phialemonium curvatum by broth microdilution method; conditions: Thyridium curvatum; in short: as §3
Clavispora lusitaniae = experiment: Antimicrobial activity against Candida lusitaniae by broth microdilution method; in short: as §2
[7] = tested on: Cryptococcus deneoformans; experiment: Antimicrobial activity against Cryptococcus neoformans var. neoformans by broth microdilution method
In short: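 Clinical isolates of nonfermentative yeasts, tested by broth microdilution following EUCAST recommendations. The only change from that method was a minor modification to improve growth.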

Fusarium oxysporum = experiment: Antimicrobial activity against Fusarium oxysporum by broth microdilution method; in short: as §1
Rhizomucor = experiment: Antimicrobial activity against Rhizomucor spp.by broth microdilution method; in short: as §3
Geotrichum candidum = experiment: Antimicrobial activity against Galactomyces geotrichum by broth microdilution method
Saksenaea vasiformis = experiment: Antimicrobial activity against Saksenaea vasiformis by broth microdilution method; in short: as §3
[8] = tested on: Kazachstania pintolopesii; experiment: Antimicrobial activity against Candida pintolopesii by broth microdilution method; conditions: Arxiozyma pintolopesii; in short: as §2
Rhodotorula mucilaginosa = experiment: Antimicrobial activity against Rhodotorula mucilaginosa by broth microdilution method; in short: as §4
Lewia infectoria = experiment: Antimicrobial activity against Alternaria infectoria by broth microdilution method; in short: as §1

CC[C@H](C)C[C@H](C)CCCCCCCCC(=O)N[C@H]1C[C@@H](O)[C@@H](NCCN)NC(=O)[C@@H]2[C@@H](O)CCN2C(=O)[C@H]([C@H](O)CCN)NC(=O)[C@H]([C@H](O)[C@@H](O)c2ccc(O)cc2)NC(=O)[C@@H]2C[C@@H](O)CN2C(=O)[C@H]([C@@H](C)O)NC1=O [CASPOFUNGIN] showed an MIC50 (Fusarium equiseti) greater than 16 mg/L, an MIC90 (Fusarium equiseti) greater than 16 mg/L and an MIC50 [1] of 0.5 mg/L (≈ 0.457 µM). For the same compound, the MIC90 [1] was 1 mg/L (≈ 0.915 µM), the MIC50 (Aureobasidium pullulans) was 0.25 mg/L (≈ 0.229 µM) and the MIC90 (Aureobasidium pullulans) was 1 mg/L (≈ 0.915 µM). It also gave an MIC50 (Rhizopus arrhizus) greater than 16 mg/L, an MIC90 (Rhizopus arrhizus) greater than 16 mg/L and an MIC50 (Candida orthopsilosis) of 0.06 mg/L (≈ 0.0549 µM). It also gave an MIC90 (Candida orthopsilosis) of 0.5 mg/L (≈ 0.457 µM), an MIC50 (Aspergillus ustus) of 0.12 mg/L (≈ 0.11 µM) and an MIC90 (Aspergillus ustus) of 0.5 mg/L (≈ 0.457 µM). It also gave an MIC50 [2] of 0.25 mg/L (≈ 0.229 µM), an MIC90 [2] of 1 mg/L (≈ 0.915 µM) and an MIC50 (Ustilago) greater than 16 mg/L. For the same compound, the MIC90 (Ustilago) was greater than 16 mg/L, the MIC50 (Exophiala dermatitidis) was 0.25 mg/L (≈ 0.229 µM) and the MIC90 (Exophiala dermatitidis) was 1 mg/L (≈ 0.915 µM). It also gave an MIC50 (Neurospora sitophila) greater than 16 mg/L, an MIC90 (Neurospora sitophila) greater than 16 mg/L and an MIC50 (Aspergillus nidulans) of 0.5 mg/L (≈ 0.457 µM). It also gave an MIC90 (Aspergillus nidulans) greater than 16 mg/L, an MIC50 (Beauveria bassiana) greater than 16 mg/L and an MIC90 (Beauveria bassiana) greater than 16 mg/L. For the same compound, the MIC50 (Debaryomyces hansenii) was 0.06 mg/L (≈ 0.0549 µM), the MIC90 (Debaryomyces hansenii) was 0.5 mg/L (≈ 0.457 µM) and the MIC50 (Cladosporium) was 0.25 mg/L (≈ 0.229 µM). It also gave an MIC90 (Cladosporium) of 1 mg/L (≈ 0.915 µM), an MIC50 (Aspergillus versicolor) of 0.25 mg/L (≈ 0.229 µM) and an MIC90 (Aspergillus versicolor) of 2 mg/L (≈ 1.83 µM). It also gave an MIC50 (Rhodotorula glutinis) greater than 16 mg/L, an MIC90 (Rhodotorula glutinis) greater than 16 mg/L and an MIC50 (Hortaea werneckii) of 0.25 mg/L (≈ 0.229 µM). It also gave an MIC90 (Hortaea werneckii) of 1 mg/L (≈ 0.915 µM), an MIC50 (Aspergillus glaucus) of 0.12 mg/L (≈ 0.11 µM) and an MIC90 (Aspergillus glaucus) of 0.5 mg/L (≈ 0.457 µM). For the same compound, the MIC50 (Exophiala jeanselmei) was 0.25 mg/L (≈ 0.229 µM), the MIC90 (Exophiala jeanselmei) was 1 mg/L (≈ 0.915 µM) and the MIC50 (Candida metapsilosis) was 0.06 mg/L (≈ 0.0549 µM). The MIC90 (Candida metapsilosis) was 0.5 mg/L (≈ 0.457 µM), the MIC50 [3] was greater than 16 mg/L and the MIC90 [3] was greater than 16 mg/L. The MIC50 [4] was greater than 16 mg/L, the MIC90 [4] was greater than 16 mg/L and the MIC50 (Trichosporon ovoides) was greater than 16 mg/L. The MIC90 (Trichosporon ovoides) was greater than 16 mg/L, the MIC50 (Pichia kudriavzevii) was 0.25 mg/L (≈ 0.229 µM) and the MIC90 (Pichia kudriavzevii) was 0.5 mg/L (≈ 0.457 µM). It also gave an MIC50 [5] greater than 16 mg/L, an MIC90 [5] greater than 16 mg/L and an MIC50 (Lomentospora prolificans) of 8 mg/L (≈ 7.32 µM). It also gave an MIC90 (Lomentospora prolificans) greater than 16 mg/L, an MIC50 [6] greater than 16 mg/L and an MIC90 [6] greater than 16 mg/L. The MIC50 (Lichtheimia corymbifera) was greater than 16 mg/L, the MIC90 (Lichtheimia corymbifera) was greater than 16 mg/L and the MIC50 (Trichosporon inkin) was greater than 16 mg/L. For the same compound, the MIC90 (Trichosporon inkin) was greater than 16 mg/L, the MIC50 (Candida parapsilosis) was 1 mg/L (≈ 0.915 µM) and the MIC90 (Candida parapsilosis) was 1 mg/L (≈ 0.915 µM). The MIC50 (Fusarium solani) was greater than 16 mg/L, the MIC90 (Fusarium solani) was greater than 16 mg/L and the MIC50 (Phialemonium curvatum) was greater than 16 mg/L. The MIC90 (Phialemonium curvatum) was greater than 16 mg/L, the MIC50 (Clavispora lusitaniae) was 0.5 mg/L (≈ 0.457 µM) and the MIC90 (Clavispora lusitaniae) was 1 mg/L (≈ 0.915 µM). The MIC50 [7] was greater than 16 mg/L, the MIC90 [7] was greater than 16 mg/L and the MIC50 (Fusarium oxysporum) was greater than 16 mg/L. The MIC90 (Fusarium oxysporum) was greater than 16 mg/L, the MIC50 (Rhizomucor) was greater than 16 mg/L and the MIC90 (Rhizomucor) was greater than 16 mg/L. The MIC50 (Geotrichum candidum) was greater than 16 mg/L, the MIC90 (Geotrichum candidum) was greater than 16 mg/L and the MIC50 (Saksenaea vasiformis) was greater than 16 mg/L. For the same compound, the MIC90 (Saksenaea vasiformis) was greater than 16 mg/L, the MIC50 [8] was 0.06 mg/L (≈ 0.0549 µM) and the MIC90 [8] was 0.5 mg/L (≈ 0.457 µM). It also gave an MIC50 (Rhodotorula mucilaginosa) greater than 16 mg/L, an MIC90 (Rhodotorula mucilaginosa) greater than 16 mg/L and an MIC50 (Lewia infectoria) greater than 16 mg/L. The MIC90 (Lewia infectoria) was greater than 16 mg/L.
